Screens as filed in PubChem BioAssay.
In the library only some 2.9% were active in any assay of this set; here they are far more common.
ADAM17 inh = inhibits human ADAM17; inhibition, % at 6.95 µM; AID 720648; recombinant ADAM17, EDANS/DABCYL FRET peptide cleavage; 370,000 compounds, 0.83% hits;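 active = inhibition above the mean of compounds lying between control limits plus 3 SD, set per campaign, cut at about 8.5% in these data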;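 note: 0% = DMSO-only wells as the low control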
ADAM10 inh = inhibits human ADAM10. O14672. recombinant ADAM10, EDANS/DABCYL FRET peptide cleavage, 3 h. inhibition, % at 7 µM. 370,000 compounds, 0.62% hits. AID 720582;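 active = inhibition above a per-campaign cutoff equal to the mean of compounds falling between control-based bounds plus 3 SD, cut at about 20% in these data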;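 note: 0% = DMSO wells while the 100% control is not disclosed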
CaV13 ICDI inh = Disruptors of the CACNA1D IQ motif to Ca2+-dependent inactivation inhibitor domain association, primary screening, Förster resonance energy transfer in intact living …; HEK cells, CFP/YFP FRET ICDI-IQ, plate reader, 10 min; percent FRET-ratio fall versus neutral wells; 340,000 compounds, 0.098% hits; AID 743397; inhibition, % at 12.3 µM;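 active = mean replicate inhibition of at least 30% and at least 1% of replicates passing that level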;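 note: 0% = median of the neutral control wells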
FAS TE block = blocks the thioesterase domain of human fatty acid synthase; AID 602261; 360,000 compounds, 0.67% hits; P49327; recombinant FAS-TE, OMFH fluorogenic substrate, fluorescence endpoint; inhibition, % at 15 µM;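 active = compounds whose normalised, plate-corrected inhibition of enzyme fluorescence in the single-dose primary screen is 50% or more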;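 note: 0% = DMSO with enzyme and 100% = substrate without enzyme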
NRP1-CendR mod = alters CendR peptide binding to human NRP-1. FAM-RPARPAR peptide binding to NRP-1, fluorescence polarization. inhibition, % at 25 µM. AID 602438. 360,000 compounds, 0.85% hits. O14786;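 active = inhibition or corrected inhibition above about 18%, plus a signal ratio from 0.5 to 1.5, limit read from the data, passing the limit was not always enough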
Target sequence (O14786 whole entry, looked up): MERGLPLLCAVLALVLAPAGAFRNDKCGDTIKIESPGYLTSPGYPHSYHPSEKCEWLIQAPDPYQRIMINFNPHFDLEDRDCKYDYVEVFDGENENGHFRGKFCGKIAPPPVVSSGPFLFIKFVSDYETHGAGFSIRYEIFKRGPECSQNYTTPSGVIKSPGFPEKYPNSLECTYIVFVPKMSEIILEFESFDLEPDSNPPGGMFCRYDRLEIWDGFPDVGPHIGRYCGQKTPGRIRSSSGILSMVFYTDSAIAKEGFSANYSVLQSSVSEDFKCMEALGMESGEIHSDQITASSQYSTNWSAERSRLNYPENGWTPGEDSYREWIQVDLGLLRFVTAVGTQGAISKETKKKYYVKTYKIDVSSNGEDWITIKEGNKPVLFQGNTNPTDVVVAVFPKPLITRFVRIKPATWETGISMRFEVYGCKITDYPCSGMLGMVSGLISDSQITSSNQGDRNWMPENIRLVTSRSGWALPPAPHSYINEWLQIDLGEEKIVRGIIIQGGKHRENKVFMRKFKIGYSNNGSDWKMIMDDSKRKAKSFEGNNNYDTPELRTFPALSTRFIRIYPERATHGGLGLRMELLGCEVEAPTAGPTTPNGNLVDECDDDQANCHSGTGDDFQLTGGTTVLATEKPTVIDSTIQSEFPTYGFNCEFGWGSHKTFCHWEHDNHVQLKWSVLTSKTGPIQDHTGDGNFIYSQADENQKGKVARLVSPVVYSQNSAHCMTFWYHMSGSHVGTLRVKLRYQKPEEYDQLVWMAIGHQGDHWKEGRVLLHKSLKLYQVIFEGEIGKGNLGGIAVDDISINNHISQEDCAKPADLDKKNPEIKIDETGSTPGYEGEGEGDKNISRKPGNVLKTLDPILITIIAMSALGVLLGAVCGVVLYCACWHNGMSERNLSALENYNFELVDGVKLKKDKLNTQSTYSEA
Arr AP2 block = human beta-arrestin and AP2 interaction inhibition; FITC-arrestin peptide / GST-AP2 beads, flow cytometry; AP2 beta2 appendage carries R879A mutation; inhibition, % at 10 µM; 340,000 compounds, 0.31% hits; AID 504490;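 active = inhibition above a set limit, near 3 SD of compounds lacking own fluorescence, cut at about 54% in these data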;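 note: plate controls were DMSO wells for no effect and 5 µM unlabelled arrestin peptide for full effect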
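Assay system: GST-AP2 R879A bound to glutathione beads, E. coli-expressed; Medium: PBS with 0.05% Tween 20 and 0.1% BSA; Also added: fluorescein-tagged arrestin peptide at 50 nM final; Timing: 12 min plus 1 h, RT; Measured by: flow cytometry, FL1 (488/535 nm); Evaluation: percent drop in bead-associated FITC signal.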
ADAM10 counter = inhibits human ADAM10 in ADAM17 exosite counter-screen. shares compounds with ADAM17 inh. recombinant ADAM10, EDANS/DABCYL FRET peptide cleavage, 3 h. inhibition, % at 6.95 µM. 2,900 compounds, 47% hits. AID 743256;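 active = mean inhibition over the triplicate runs exceeds the activity threshold set in the earlier primary screen, cut at about 20% in these data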;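 note: 0% = DMSO wells and 100% = marimastat wells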
ADAM17 confirm = confirmation of inhibitors of human ADAM17. recombinant ADAM17, EDANS/DABCYL QFRET peptide cleavage. inhibition, % at 6.95 µM. AID 743257. shares compounds with ADAM17 inh. 2,900 compounds, 65% hits;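 active = mean inhibition across replicates above the hit cutoff set in the primary screen, cut at about 8.5% in these data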;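 note: 0% = DMSO wells and 100% = marimastat wells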
Starred values were filed as active, the others as inactive; . = no result shown.

SMILES | ADAM17 inh | ADAM10 inh | CaV13 ICDI inh | FAS TE block | NRP1-CendR mod | Arr AP2 block | ADAM10 counter | ADAM17 confirm
O=C(COc1cccc(Cl)c1)NNC(=S)Nc1ccccc1 | 9.8* | 13 | -19 | -8 | 7 | 15 | 14 | 9.7*
CCCc1nc2ccccc2c(C(=O)OCC(=O)NC2CC2)c1CC | -1 | -3 | -3 | 1 | 7 | -12 | . | .
Cc1ccc(N(CC(=O)Nc2cc(Cl)ccc2Oc2ccccc2)S(C)(=O)=O)c(C)c1 | 13* | 16 | -5 | 32 | -7 | 1 | 41* | 22*
Cc1nc(-c2cccc(NS(=O)(=O)c3ccccc3)c2)cs1 | -1 | 1 | -7 | 8 | 3 | 10 | . | .
COc1ccc(C2c3ccc4ccccc4c3Oc3ncn(CCN4CCOCC4)c(=N)c32)cc1 (centres undefined) | 9.2* | 18 | -6 | 5 | 0 | 1 | 12 | 8
COc1ccc(COC(=O)C2CCN(S(=O)(=O)c3ccc(OC)c(OC)c3)CC2)cc1 | 9.7* | 9 | -16 | 22 | -1 | 3 | 30* | 17*
CCc1ccc(NC(=O)C(C)OC(=O)c2cc(=O)[nH]c3ccc(S(=O)(=O)Nc4ccc(F)cc4)cc23)cc1 (centres undefined) | -2 | -9 | -3 | 20 | 1 | 20 | . | .
CCCCC(=O)NC(c1cccc([N+](=O)[O-])c1)c1ccc2cccnc2c1O (centres undefined) | 9.6* | 18 | -7 | 12 | 6 | 38 | 25* | 17*
COc1ccc(CNc2oc(COc3ccc(Cl)cc3)nc2C#N)cc1 | 11* | 18 | -9 | 39 | -2 | -13 | 31* | 16*
O=C(NC1CC1)c1c(O)c2ccccc2[nH]c1=O | -3 | -7 | -3 | 0 | 1 | -7 | . | .
COc1cccc(-c2cc3nc(NCc4ccccc4F)n(C)c(=O)c3s2)c1 | -6 | -24 | -5 | 15 | -10 | . | . | .
COc1ccc(S[C@]2(C(=O)N3CCN(C(C)=O)CC3)CC(=O)N(C(=O)CCc3ccccc3)[C@@H]2c2ccc(OC)cc2)cc1 | 16* | 19 | . | . | . | . | 24* | 13*
O=C(Nc1ccc(OC(=O)c2ccco2)cc1)c1ccco1 | 0 | -4 | -5 | -1 | 12 | -5 | . | .
O=C(NC1CCCCCCC1)c1c(O)c2ccccc2[nH]c1=O | 9.4* | 3 | . | -7 | 3 | 8 | -6 | 1
COc1cc(C)c(C)cc1S(=O)(=O)N1CCN(Cc2ccc3c(c2)OCO3)CC1 | 8.8* | 8 | 0 | 11 | 5 | 13 | 23* | 9.3*
CN=c1sc2c(n1C)C(=O)c1ccccc1C2=O | -4 | -14 | -6 | -1 | 22 | 2 | . | .
CCC1(O)CCCC2C3CCC4CC(=O)CCC4(C)C3C(=O)CC21C (centres undefined) | -2 | -13 | -18 | -8 | 11 | 0 | . | .
Cc1ccccc1NC(=O)c1cc(C(=O)c2cc(Cl)ccc2O)cn(-c2ccccc2C)c1=O | 9.7* | 15 | -17 | 32 | -16 | -6 | 5 | 8
Cc1ccc(S(=O)(=O)N2CC(CO)=CCC2c2ccccc2)cc1 (centres undefined) | -3 | -6 | -9 | . | -6 | . | . | .
O=C(CSc1nc2ccc(NC(=O)c3ccccc3C(=O)O)cc2s1)Nc1ccc(F)c([N+](=O)[O-])c1 | 9.3* | 19 | -2 | 15 | -18 | 14 | -2 | 2
COc1ccc(C2c3ccc4ccccc4c3Oc3ncn(CCO)c(=N)c32)cc1OC (centres undefined) | . | . | . | -4 | 0 | 15 | . | .
CC[C@@H]1/C(=C/c2ccccc2)N2C(=O)C[C@@H](c3ccccc3)N=C2N1Cc1ccc(OC)cc1OC | -4 | -5 | . | . | . | . | . | .
C/C=C/C(=O)OCC(=O)Nc1nc2ccc(C)cc2s1 | 9.3* | 16 | . | -4 | 22 | 1 | -11 | -2
CCCC1CCC2(CC1)CCC2OC(=O)Nc1cc(C)cc(C)c1 (centres undefined) | -3 | 1 | . | . | . | . | . | .
COc1ccc(Nc2oc(COc3ccc(Cl)cc3)nc2C#N)cc1 | 13* | 26* | -4 | 28 | 10 | -1 | 31* | 18*
SMILES | ADAM17 inh | ADAM10 inh | CaV13 ICDI inh | FAS TE block | NRP1-CendR mod | Arr AP2 block | ADAM10 counter | ADAM17 confirm
CCn1c(CNc2ccc(Cl)cc2)nnc1SCC(=O)NCc1ccccc1 | -9 | 1 | -4 | -3 | 11 | -4 | . | .
Cc1onc(-c2ccccc2Cl)c1C(=O)NC(=S)Nc1ccc(C(C)C)cc1 | 3 | 9 | -5 | 31 | 4 | 11 | . | .
COc1ccccc1N1CCN(C(=O)c2ccccc2Oc2ccccc2)CC1 | 15* | 13 | . | 6 | 13 | -5 | -2 | 0
CC(=O)N1CC(C)Sc2ccc(S(=O)(=O)NCCc3ccc(C)cc3)cc21 (centres undefined) | 9.3* | 11 | -1 | 10 | 10 | -3 | 1 | 6
Cn1c(=O)c2c(ncn2CC(=O)Nc2nc(-c3ccc(F)c(F)c3)cs2)n(C)c1=O | 8.8* | 2 | -6 | 3 | -17 | 10 | -6 | 0
CC(C)(C)N(Cc1ccccc1)C(=O)CSc1nc2ccccc2c(=O)[nH]1 | 9.0* | 16 | -6 | 5 | -11 | -4 | 10 | 6
COc1ccc(C2c3ccc4ccccc4c3Oc3ncn(CCN4CCOCC4)c(=N)c32)cc1OC (centres undefined) | 8.6* | 11 | -16 | 6 | 8 | -9 | 12 | 9.2*
CC(C)(C)OC(=O)NCCCc1ccc2c(c1)[C@]1(CCC[C@@H](OCc3ccccc3)[C@@H]1NC(=O)CCc1ccccc1)C(=O)N2Cc1ccccc1 | -7 | -8 | . | . | . | . | . | .
O=C(Cc1ccc(Nc2nc3ccc(Br)cc3[nH]2)cc1)NCCc1cccs1 | 8.9* | 7 | -2 | -22 | -5 | 15 | 14 | 9.5*
COc1ccc(OCC(=O)NCc2nc(-c3ccccc3)no2)cc1 | 0 | -4 | -2 | -9 | -13 | -14 | . | .
COc1ccc(CCNc2oc(COc3ccc(Br)cc3)nc2C#N)cc1OC | 10* | 18 | -2 | 19 | 0 | 10 | 34* | 19*
COCCOc1ccc(C(F)(F)F)cc1NC(=O)COC(=O)c1ccc(N2CCCC2=O)cc1 | -6 | -14 | -6 | 1 | 7 | -17 | . | .
CCC/C=C/c1ccc(CN2C(C(C)C)C(=O)N(Cc3cn(CCC4OCCO4)nn3)CCS2(=O)=O)cc1 (centres undefined) | 11* | 12 | -6 | 13 | -34 | . | 30* | 17*
